# According to PMC5575927 (ACS chemical biology, 2017):
# pIC50: −log10 of the molar value. Where a SMILES comes first, the peptide text is derived from it. The star is where a group is joined. AMC = Cc1cc(=O)oc2cc(N*)ccc12; Boc = CC(C)(C)OC(=O)*
# What was measured:
# [1] = test system: PmC11; assay: E64 inhibition of PmC11 proteolytic activity; type: biochemical, Parabacteroides merdae; conditions: 4-fold excess of E64; Figure S5B
# [2] = test system: clostripain; conditions: rather than covalently modifying the catalytic cysteine; ref [38],[39]; cited from earlier work
# [3] = test system: PmC11; assay: Michaelis-Menten kinetics of fluorogenic AMC substrate hydrolysis; type: biochemical, Parabacteroides merdae; conditions: 25 nM PmC11; PBS (pH 7.4), 5 mM DTT, 0.1 mM EDTA, 1 mM CaCl2, 0.1% CHAPS; 25 °C
# Summary of the method: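 Recombinant His6-tagged WT PmC11 was expressed in E. coli, self-matured, and purified by Ni-NTA and anion exchange. Reactions were started by adding Ac-VLTK-AMC at 400 pM to 400 μM. Fluorescence (excitation 355 nm, emission 460 nm) was read every 20 s for 25 min. KM and kcat were obtained by Michaelis-Menten fitting of hydrolysis rates.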
# [4] = biological target: PmC11 (Parabacteroides merdae, UniProt A0A9Q4WVB1); type: biochemical
# Summary of the method: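 Recombinant His6-tagged WT PmC11 was expressed in E. coli BL21DE3pLysS, self-matured during expression, and purified by Ni-NTA then anion exchange. Test compound was applied at decreasing amounts from 5 μM to 10 nM during the 30 min preincubation. IC50 was derived from the rate of substrate hydrolysis measured after substrate addition.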
# [5] = test system: PmC11; conditions: ref [16]; cited from earlier work
compound,measurement,setting,value
"CC(C)C[C@H](NC(=O)[C@H]1O[C@@H]1C(=O)O)C(=O)NCCCCN=C(N)N (relative stereo) [E64, L-trans-Epoxysuccinyl-leucylamido(4-guanidino)butane]",loss of proteolytic activity,[1],30%
same,manner of clostripain inhibition (in words),[2],reversible competitive
CC(=O)N[C@H](C(=O)N[C@@H](CC(C)C)C(=O)N[C@H](C(=O)N[C@@H](CCCCN)C(=O)Nc1ccc2c(C)cc(=O)oc2c1)[C@@H](C)O)C(C)C [Ac-VLTK-AMC] (Ac-VLTK-{AMC}),kcat/KM (catalytic efficiency),[3],1.6 x 10^5 s^−1M^−1
"CC(=O)N[C@H](C(=O)N[C@@H](CC(C)C)C(=O)N[C@H](C(=O)N[C@@H](CCCCN)C(=O)COC(=O)c1c(C)cccc1C)[C@@H](C)O)C(C)C [Ac-VLTK-AOMK, acetyl-Val-Leu-Thr-Lys acyloxymethyl ketone (2,6-dimethylbenzoic acid-derived acyloxy leaving group)]",pIC50,[4],> 7.60
Cc1cc(=O)oc2cc(NC(=O)C(CCCN=C(N)N)NC(=O)c3ccccc3)ccc12.Cl (stereo not shown) [Bz-Arg-AMC],hydrolysis by PmC11 (in words),[5],hydrolyze
Boc-Val-Leu-Lys-{AMC},hydrolysis by PmC11 (in words),[5],hydrolyze
Z-Gly-Gly-Arg-AMC,hydrolysis by PmC11 (in words),[5],hydrolyze
